The nature of series [1]: Lipophilicity, log D of compound at pH 7.4. The note with it: buffer.
In series [2] the test system is Rattus norvegicus. As to the kind of experiment: Metabolic stability of compound in rat plasma assessed as acylglucuronide isomers formed at 400 mg/kg, po. As to conditions: in vivo; call rule not given here.
Series [3] is described as follows: Solubility of compound in small intestinal contents in the fed state at pH 5. The format is ADME. The method, boiled down: (§1)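 Solubility measured in simulated intestinal fluid at pH 5.0 (fed) or pH 6.5 (fasted), reported in μg/mL.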
Series [4] has as its system Rattus norvegicus. Description: Hepatotoxicity in rat assessed as increase in ALT level at 400 mg/kg, po qd treated after 5 days. The class given is toxicity, organism-based. The arrangement: dose 400 mg/kg, route oral. As to conditions: in vivo, 120 h. The method, boiled down:
(§2)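 Male Han-Wistar rats (200-230 g), n = 4 per group, were given 40 or 400 (mg/kg)/day orally for 14 days in 2% Klucel LF/0.1% Tween-80 versus vehicle. Body weight was recorded at pretreatment and on days 1, 8 and 14, and food intake weekly. Clinical chemistry was sampled on day 5 and at necropsy. Organs were formalin-fixed and H&E stained. Data are given as mean ± SD and analysed by Bartlett's test.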

A short description of series [5]: Metabolic stability in CD1 mouse hepatocytes assessed as compound metabolized after 3 hrs. The class given is ADME, cell-based, Hepatocyte. The method, boiled down: (§3)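 Cryopreserved hepatocytes at 1.5 million cells/mL (pooled human male/female N = 10, male CD1 mouse, SD rat, beagle dog, cyno monkey) were incubated in Leibovitz medium with 1% FBS and 10 μM substrate. Incubation ran 3 h at 37 C with shaking and was stopped with methanol. Cell-free controls used hepatocyte incubation medium. Parent and metabolites were quantified by UV peak area at 232-242 nm, assuming equal extinction coefficients.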

Series [6] is described as follows: Metabolic stability of compound assessed as remaining level in cell free assay. The class given is ADME. The method, boiled down:
as §3

In series [7] the target is T1, Voltage-gated inwardly rectifying potassium channel KCNH2 (Homo sapiens, UniProt Q12809). As to the kind of experiment: Inhibition of human ERG expressed in CHO cells assessed as reduction of current amplitude.
Series [8] concerns Rattus norvegicus. As to the kind of experiment: Hepatotoxicity in po dosed rat assessed as increase in total bilirubin level treated for 14 days measured. The note with it: in vivo, 336 h. The format is toxicity, organism-based.
Series [9] is described as follows: Metabolic stability in Beagle dog hepatocytes assessed as compound metabolized after 3 hrs. The format is ADME, cell-based, Canis lupus familiaris, Hepatocyte. The method in brief: as §3
For series [10], the system named is Hepatocyte. As to the kind of experiment: Metabolic stability in Sprague-Dawley rat hepatocytes assessed as compound metabolized after 3 hrs. The class given is ADME, cell-based. The method in brief:
as §3

Series [11] has as its system Rattus norvegicus. Description: Toxicity in rat assessed as effect on food consumption at 400 mg/kg, po qd treated for 14 days. The class given is organism-based. Details: dose 400 mg/kg, route oral. As to conditions: in vivo, 336 h. The method in brief:
as §2

Series [12] can be described thus: Solubility of compound in small intestinal contents in the fasted state at pH 6.5. The format is ADME. The method in brief:
as §1

A short description of series [13]: Metabolic stability in cynomolgus monkey hepatocytes assessed as compound metabolized after 3 hrs. The format is ADME, cell-based, Macaca fascicularis, Hepatocyte. The method, boiled down: as §3
The test system of series [14] is Rattus norvegicus. Description: Hepatotoxicity in rat assessed as increase in ALT level at 400 mg/kg, po qd treated after 15 days. The class given is toxicity, organism-based. Details: dose 400 mg/kg, route oral. As to conditions: in vivo, 360 h. The method in brief: as §2
Series [15] has as its system Hepatocyte. As to the kind of experiment: Metabolic stability in human hepatocytes assessed as compound metabolized after 3 hrs. The class given is ADME, cell-based. The method, boiled down: as §3
In series [16] the target is Cytochrome P450 2C9 (Homo sapiens, UniProt P11712). As to the kind of experiment: Inhibition of CYP2C9 by LC/MS method. The class given is ADME.
Series [17] deals with Rattus norvegicus. As to the kind of experiment: Toxicity in rat assessed as aspartate aminotransferase level at 40 mg/kg, po qd treated for 14 days. The format is organism-based. Details: dose 40 mg/kg, route oral. The note with it: in vivo, 336 h. The method in brief:
as §2

The target in series [18] is T2, Cytochrome P450 1A2 (Homo sapiens, UniProt P05177).
T2 sequence (P05177 whole entry): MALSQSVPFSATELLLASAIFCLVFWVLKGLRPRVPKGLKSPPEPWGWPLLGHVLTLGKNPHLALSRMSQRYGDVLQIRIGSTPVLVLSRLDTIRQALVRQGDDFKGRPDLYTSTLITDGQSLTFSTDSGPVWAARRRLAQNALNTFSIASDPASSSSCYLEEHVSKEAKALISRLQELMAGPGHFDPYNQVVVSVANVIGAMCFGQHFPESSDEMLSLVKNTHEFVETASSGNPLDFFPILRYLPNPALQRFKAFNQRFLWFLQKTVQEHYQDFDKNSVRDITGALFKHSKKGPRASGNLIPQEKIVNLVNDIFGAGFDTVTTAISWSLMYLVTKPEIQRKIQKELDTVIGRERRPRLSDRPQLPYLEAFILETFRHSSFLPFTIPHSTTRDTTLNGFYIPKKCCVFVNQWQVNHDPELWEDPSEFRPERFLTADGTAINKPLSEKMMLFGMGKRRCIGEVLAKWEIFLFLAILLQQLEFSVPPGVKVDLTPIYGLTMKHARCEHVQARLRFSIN
Description: Inhibition of CYP1A2 by fluorescence method. The class given is ADME. The method in brief: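 Cytochrome P450 high-throughput panel (1A2, 2D6, 2C9, 2C19, 3A4) using fluorogenic substrates; IC50 reported.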

The target of series [19] is T1, Voltage-gated inwardly rectifying potassium channel KCNH2. As to the kind of experiment: Inhibition of human ERG expressed in CHO cells at 3 uM assessed as reduction of current amplitude.
A short description of series [20]: Cmax in rat at 400 mg/kg, po qd treated for 14 days. Details: dose 400 mg/kg, route oral. The class given is ADME, organism-based. The note with it: in vivo. The method, boiled down:
(§4)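 Male Han-Wistar rats (200-230 g) dosed orally once daily for 14 days in 2% Klucel LF/0.1% Tween-80 in water, n = 4 per group. Blood was taken from the retro-orbital sinus under isoflurane/O2 anesthesia, and plasma was separated by cold centrifugation and stored at -70 C until analysis. Exposure values refer to day 14.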

Series [21] is described as follows: Cmax in rat at 40 mg/kg, po qd treated for 14 days. The format is ADME, organism-based. Details: dose 40 mg/kg, route oral. As to conditions: in vivo. The method in brief:
as §4

The nature of series [22]: AUC(0 to 24hrs) in rat at 400 mg/kg, po qd treated for 14 days. As to conditions: plasma. Details: time < 24 hr, dose 400 mg/kg, route oral. The format is ADME, organism-based. The method in brief:
as §4

Series [23] is described as follows: AUC (0 to 24hrs) in rat at 40 mg/kg, po qd treated for 14 days. Details: time < 24 hr, dose 40 mg/kg, route oral. As to conditions: plasma. The class given is ADME, organism-based. The method in brief: as §4

Values after ≈ are worked out from the molar mass of the structure shown.

T1 sequence (Q12809 whole entry): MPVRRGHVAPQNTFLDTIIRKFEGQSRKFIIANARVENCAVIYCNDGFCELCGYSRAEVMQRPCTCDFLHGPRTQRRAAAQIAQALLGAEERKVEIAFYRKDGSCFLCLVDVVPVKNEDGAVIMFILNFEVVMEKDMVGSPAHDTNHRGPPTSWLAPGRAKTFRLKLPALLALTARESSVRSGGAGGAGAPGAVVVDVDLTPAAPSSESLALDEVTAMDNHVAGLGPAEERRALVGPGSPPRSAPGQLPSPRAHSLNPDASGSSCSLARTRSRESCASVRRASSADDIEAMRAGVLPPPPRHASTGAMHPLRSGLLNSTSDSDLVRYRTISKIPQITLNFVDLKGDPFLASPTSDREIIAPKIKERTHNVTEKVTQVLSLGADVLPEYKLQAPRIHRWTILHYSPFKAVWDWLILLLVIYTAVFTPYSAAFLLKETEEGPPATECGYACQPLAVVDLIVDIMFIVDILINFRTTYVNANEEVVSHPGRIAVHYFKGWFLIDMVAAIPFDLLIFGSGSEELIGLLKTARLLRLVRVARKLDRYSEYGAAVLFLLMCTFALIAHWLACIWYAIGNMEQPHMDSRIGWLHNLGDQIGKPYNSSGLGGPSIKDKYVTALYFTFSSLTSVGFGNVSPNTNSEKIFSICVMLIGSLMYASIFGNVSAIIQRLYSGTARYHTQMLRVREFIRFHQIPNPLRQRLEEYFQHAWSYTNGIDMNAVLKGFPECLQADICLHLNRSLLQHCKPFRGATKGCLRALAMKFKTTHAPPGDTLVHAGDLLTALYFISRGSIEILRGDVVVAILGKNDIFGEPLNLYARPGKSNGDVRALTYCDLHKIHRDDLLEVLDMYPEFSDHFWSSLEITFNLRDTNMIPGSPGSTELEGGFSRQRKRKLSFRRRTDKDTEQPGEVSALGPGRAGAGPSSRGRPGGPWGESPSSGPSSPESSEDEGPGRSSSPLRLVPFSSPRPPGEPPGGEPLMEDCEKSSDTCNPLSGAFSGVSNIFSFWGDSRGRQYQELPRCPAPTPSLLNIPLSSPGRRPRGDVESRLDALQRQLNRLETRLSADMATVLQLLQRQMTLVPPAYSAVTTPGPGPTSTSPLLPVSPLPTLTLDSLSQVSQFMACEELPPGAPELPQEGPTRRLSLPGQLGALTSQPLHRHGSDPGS
Cytochrome P450 2C9, sequence (P11712 whole entry): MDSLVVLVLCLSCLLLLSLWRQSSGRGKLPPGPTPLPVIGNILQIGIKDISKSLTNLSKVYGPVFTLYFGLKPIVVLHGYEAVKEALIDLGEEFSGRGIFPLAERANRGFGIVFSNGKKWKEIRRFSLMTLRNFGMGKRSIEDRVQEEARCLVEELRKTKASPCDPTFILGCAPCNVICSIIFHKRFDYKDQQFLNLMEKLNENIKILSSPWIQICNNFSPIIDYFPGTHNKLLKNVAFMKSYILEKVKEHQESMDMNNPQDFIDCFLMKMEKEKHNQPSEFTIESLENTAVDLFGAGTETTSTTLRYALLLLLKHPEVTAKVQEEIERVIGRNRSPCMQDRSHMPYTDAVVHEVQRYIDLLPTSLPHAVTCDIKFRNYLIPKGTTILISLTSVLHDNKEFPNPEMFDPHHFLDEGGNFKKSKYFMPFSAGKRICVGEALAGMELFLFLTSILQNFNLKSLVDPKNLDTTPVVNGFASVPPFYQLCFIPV

One may read the logD as lipophilicity at a set pH, counting ionised and neutral species. As usually defined, the solubility is the dissolved amount per volume that the medium holds. The term IC50 denotes the concentration needed to halve the response being measured. Consider `O=C(O)CCCOc1cccc(CCCCCCOc2cc(-c3ccsc3)cc(-c3ccc4c(c3)OCO4)c2)c1CCC(=O)O`, for which, in series [1], the pH-dependent lipophilicity (logD) amounted to 2.34. Moreover, in [2], the Stability turned out to be 6%. The solubility in series [3] came out at 32.9 µg/mL (≈ 52.2 µM); in series [12], 34.6 µg/mL (≈ 54.9 µM). The Activity in series [4] is 58 IU/L; in series [5], 16.9%; in series [6], 100%; in series [8] it was “Toxic”; in series [9], 27.8%; in [10], 20.4%. Moreover, the Activity result in series [11] is recorded as “Non-toxic”; in series [13], 7.7%; in series [14], 125 IU/L; in [15], 17.3%; in series [17], “Non-toxic”. Besides, the IC50 in series [7] was > 3 µM; in series [16], 22.5 µM; in [18] it was > 7.5 µM. For the same molecule, in [19], the INH result was “Not Active”.

One may read the Cmax as the highest concentration seen after dosing. In general, AUC refers to the area under the concentration-time curve, a measure of exposure. With `O=C(O)CCCOc1cccc(CCCCCCOc2cc(-c3cccc(F)c3)cc(-c3ccc4c(c3)OCO4)c2)c1CCC(=O)O`, the Cmax was 124 µg/mL in series [20] and 11300 ng/mL in series [21]. Also, the Activity is on record as 69 IU/L in series [4]; “Toxic” in [8]; “Non-toxic” in [11]; 121 IU/L in series [14]; “Non-toxic” in series [17]. The AUC at 24 h in series [22] was found to be 1870 µg·h/mL; in series [23], 80600 ng·h/mL. Also, in [18], the IC50 was > 7.5 µM.

The values are drawn from ChEMBL document CHEMBL1158546, “Discovery of novel and potent leukotriene B4 receptor antagonists. Part 1” (J Med Chem, 2010).
